Test results taken from ChEMBL document CHEMBL1145798, “Deoxyribonucleoside 2'- or 3'-mixed disulfides: prodrugs to target ribonucleotide reductase and/or to inhibit HIV reverse transcription” (J Med Chem, 2003).
Calls of active or inactive are those of the source. The calls are words filed in the database; no cut-off is given here.

Legend:
[1] = system: Human immunodeficiency virus 1; test: Effective concentration against cytopathicity of HIV-1 strain (HTLV IIIB) in CEM cell line; assay type: functional, organism-based; details: Human immunodeficiency virus 1, CCRF-CEM
In short: (§1)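 HIV-1 or HIV-2 (ROD) infected CEM cell cultures. EC50 is the compound concentration that protects cells against virus-induced cytopathicity by 50%.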

[2] = system: CCRF-CEM; test: Antiproliferative activity was determined against human T-lymphocyte cells-CEM; assay type: functional, cell-based
In short: (§2)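 Cytostatic assay on proliferating cell cultures (human CEM, Molt4/C8; murine L1210, FM3A). IC50 is the compound concentration that inhibits cell proliferation by 50%.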

[3] = system: MOLT-4; test: Antiproliferative activity was determined against human T-lymphocyte cells -Molt4/C8; assay type: functional, cell-based; in short: as §2
[4] = system: L1210; test: Antiproliferative activity was determined against murine leukemia cells (L1210); assay type: functional, cell-based; details: Mus musculus; in short: as §2
[5] = system: FM3A; test: Antiproliferative activity was determined against murine mammary carcinoma cells (FM3A); assay type: functional, cell-based; details: Mus musculus; in short: as §2
[6] = system: Human immunodeficiency virus 2; test: Effective concentration against cytopathicity of HIV-2 strain (ROD) in CEM cell line; assay type: functional, organism-based; details: Human immunodeficiency virus 2, CCRF-CEM; in short: as §1
[7] = system: CCRF-CEM; test: Cytotoxicity was determined towards CEM/SS cells (MTT); assay type: functional; details: Homo sapiens
In short: (§3)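 Cytotoxicity in CEM/SS cells measured by MTT read-out, reported as CC50.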

[8] = system: Human immunodeficiency virus 1; test: Inhibitory activity against HIV-1 strain (HTLV IIIB) in MT-4 cell line; assay type: functional; details: Human immunodeficiency virus 1, MT4; read-out: ED50 (the source's name)
[9] = system: CCRF-CEM; test: Concentration required to lower intracellular dATP levels in CEM/SS cells; assay type: functional, Homo sapiens
In short: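 CEM/SS cells exposed for 24 h at 37 °C across a dose range, then counted. dATP was measured in methanolic cell extracts by an enzymatic assay, elongation of radiolabeled oligonucleotide primers annealed to complementary templates, expressed per million viable cells. IC(dATP-50) is the concentration that depletes intracellular dATP by 50%. Mean ± SD of at least two independent experiments.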

[10] = system: CCRF-CEM; test: Cytotoxicity was determined towards CEM/SS cells using MTT assay; assay type: functional; details: Homo sapiens; in short: as §3
[11] = system: MOLT-4 (Homo sapiens); test: Antiproliferative activity was determined against human T-lymphocyte cells -Molt4/C8
[12] = system: FM3A (Mus musculus); test: Antiproliferative activity was determined against murine mammary carcinoma cells (FM3A)
[13] = system: MT4; test: Effective dose against HIV-1 strain (HTLV IIIB) in infected MT-4 cell line; assay type: functional; details: Homo sapiens, read-out: ED50 (the source's name)
[14] = system: MT4; test: Effective dose against HIV-1 strain (HTLV IIIB) in MT-4 cell line; Not active; assay type: functional, cell-based; details: Homo sapiens
[15] = system: MT4; test: Cytotoxicity towards infected MT-4 cell line; assay type: functional; details: Homo sapiens, read-out: CD50 (the source's name)

Structure (SMILES)	EC50 [1] [µM]	IC50 [2] [µM]	IC50 [3] [µM]	IC50 [4] [µM]	IC50 [5] [µM]	EC50 [6] [µM]	CC50 [7] [µM]	EC50 [8] [µM]	ICdATP-50 [9] [µM]	CC50 [10] [µM]	IC50 [11] [µM]	IC50 [12] [µM]	EC50 [13] [µM]	NA [14]	CC50 [15] [µM]
CSS[C@H]1C(O)[C@@H](CO)O[C@H]1n1ccc(=O)[nH]c1=O (stereo partly drawn)	> 65	160	220	320	> 650	> 65									
CSS[C@H]1C[C@H](n2cc(C)c(=O)[nH]c2=O)O[C@@H]1CO	10	155	25	37	280	37	120								
Nc1ccn([C@H]2C[C@H](S)[C@@H](CO)O2)c(=O)n1								20							
Nc1ccn([C@@H]2O[C@H](CO)C(O)[C@@H]2S)c(=O)n1 (stereo partly drawn)	> 340	305	650	670	> 675	> 340									
CCCSS[C@H]1C(O)[C@@H](CO)O[C@H]1n1ccc(N)nc1=O (stereo partly drawn)									50						
CSS[C@H]1C(O)[C@@H](CO)O[C@H]1n1ccc(N)nc1=O (stereo partly drawn)	> 65	82	255	350	> 650	> 65			50	330					
Cc1cn([C@H]2C[C@H](S)[C@@H](CO)O2)c(=O)[nH]c1=O	> 390	> 770		> 770		> 390					> 770	> 770			
Cc1cn([C@H]2C[C@H](N=[N+]=[N-])[C@@H](CO)O2)c(=O)[nH]c1=O [ZIDOVUDINE]	0.004	> 375	> 375												
C[C@H](Cn1cnc2c(N)ncnc21)OCP(=O)(O)O [TENOFOVIR ANHYDROUS]	4.2	> 350	> 350	> 350	> 350	3									
Cc1cn([C@H]2C[C@H](SS[C@H]3C[C@H](n4cc(C)c(O)nc4=O)O[C@@H]3CO)[C@@H](CO)O2)c(=O)nc1O	50	> 390	325	> 390	> 390	60							16	inactive	34
